# The source made the active and inactive calls. The calls are words filed in the database; no cut-off is given here.
# Tests used:
# NCI-H2030 = assay: Antiproliferative activity against human NCI-H2030 cells harboring KRAS G12C mutant assessed as reduction in cell viability; type: functional, cell-based
# Homo sapiens = species on record: Homo sapiens; assay: Covalent inhibition of GDP bound His-tagged KRAS G12C/C51L/C80L/C118S mutant (1 to 169 residues) (unknown origin) expressed in Escherichia coli assessed as enzyme-compound adduct formation at Cys12 residue by measuring ratio of Kinact/Ki measured up to 20 mins by mass spectrometry analysis; settings: time min <=20
# Outline: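 KRAS G12C was held fixed at 2 μM and incubated with varying compound concentrations. Fraction of covalent Cys12 adduct over time was measured by intact-protein LC-MS, and kinact/KI was calculated from these kinetic data.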
# [1] = molecular target: T1, Quinone oxidoreductase (Homo sapiens) (UniProt Q08257); assay: (§1) Covalent binding affinity to CRYZ at Cys45 residue in human NCI-H358 cells assessed as log2 H/L ratio at 10 uM pretreated for 3 hrs followed by N-(((6S,7R)-7-(4-chloro-3-fluorophenyl)-1,4-oxazepan-6-yl)methyl)-2-hydroxyacetamide treatment for 3 hrs by competitive TMT click chemistry pull-down experiment based LC-MS/MS analysis; type: cell-based; settings: time 6.0 hrs
# T1 sequence (whole entry): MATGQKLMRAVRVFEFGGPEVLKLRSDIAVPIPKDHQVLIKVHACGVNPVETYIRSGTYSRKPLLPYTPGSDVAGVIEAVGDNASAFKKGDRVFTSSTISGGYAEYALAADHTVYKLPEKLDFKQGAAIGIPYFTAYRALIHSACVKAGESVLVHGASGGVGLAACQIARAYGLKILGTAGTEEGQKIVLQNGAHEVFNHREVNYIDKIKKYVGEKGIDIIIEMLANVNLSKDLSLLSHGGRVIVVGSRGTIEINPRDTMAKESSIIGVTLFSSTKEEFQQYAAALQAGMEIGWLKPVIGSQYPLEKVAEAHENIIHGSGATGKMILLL
# Outline: (§2)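 H358 cells were pretreated with DMSO (n = 3) or 10 μM compound for 3 h, then 2 μM alkyne probe was added for another 3 h. Cells were lysed, clicked onto azide-agarose resin, digested, TMT-labelled and pooled. The pool was fractionated by high-pH HPLC and each fraction run twice by 60 min low-pH nano LC-MS/MS. Readout was log2 compound/DMSO normalized reporter intensity, with a least-squares means test and FDR adjustment.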
# [2] = molecular target: T2, Peroxiredoxin-like 2A (Homo sapiens) (UniProt Q9BRX8); assay: as §1, with “FAM213A” for “CRYZ at Cys45 residue”; type: cell-based; settings: time 6.0 hrs; outline: as §2
# T2 sequence (whole entry): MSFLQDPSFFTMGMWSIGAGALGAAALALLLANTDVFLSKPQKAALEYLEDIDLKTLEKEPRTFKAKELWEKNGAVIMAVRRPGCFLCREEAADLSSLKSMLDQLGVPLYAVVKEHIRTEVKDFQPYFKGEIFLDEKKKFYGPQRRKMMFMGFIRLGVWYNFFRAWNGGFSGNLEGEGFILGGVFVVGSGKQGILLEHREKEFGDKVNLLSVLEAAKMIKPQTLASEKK
# Heme oxygenase 2 = molecular target: T3, Heme oxygenase 2 (Homo sapiens, UniProt P30519); assay: (§3) Covalent binding affinity to HMOX2 at Cys282 residue in human NCI-H358 cells assessed as reduction of log2 H/L ratio for tryptic peptide […] incubated for 4 hrs followed by cell lysis and subsequently labelled with light thiol probe N-((S)-18-iodo-11-isopropyl-10,13,17-trioxo-3,6-dioxa-9,12,16-triazaoctadecyl)-6-((4R,5S)-5-methyl-2-oxoimidazolidin-4-yl)hexanamide and heavy thiol probe 4 for 1 hr under dark conditions followed by tryptic digestion for overnight and measured by discovery ABPP based nano LC-MS/MS analysis
# T3 sequence (P30519 whole entry): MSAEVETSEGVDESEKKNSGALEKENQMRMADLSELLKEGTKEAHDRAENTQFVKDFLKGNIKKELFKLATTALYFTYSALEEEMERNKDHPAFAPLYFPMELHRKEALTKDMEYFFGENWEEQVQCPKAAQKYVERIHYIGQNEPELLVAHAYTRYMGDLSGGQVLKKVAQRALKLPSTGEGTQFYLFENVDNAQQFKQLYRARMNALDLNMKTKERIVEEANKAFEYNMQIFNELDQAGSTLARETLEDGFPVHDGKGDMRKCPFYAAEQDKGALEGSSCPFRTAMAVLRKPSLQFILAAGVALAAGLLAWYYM
# Outline: (§4)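 H358 cells were treated 4 h with DMSO, 0.08, 0.4, 2 or 10 μM, each paired with DMSO control cells, in biological duplicate. After lysis and denaturation, treated lysate took heavy thiol probe and control lysate took light probe. Lysates were combined equally, and probe-labelled tryptic peptides were streptavidin-enriched. Peptides were run twice by 180 min data-dependent nano LC-MS/MS. Hits needed log2 H/L below −0.776 (3σ) plus a dose-dependent decrease.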
# Quinone oxidoreductase = molecular target: T4, Quinone oxidoreductase (Homo sapiens, UniProt Q08257); assay: as §3, with “CRYZ” for “HMOX2”, “Cys45” for “Cys282”; outline: as §4
# T4 sequence (Q08257 whole entry): T1 sequence (whole entry)
# [3] = molecular target: T5, Heme oxygenase 2 (Homo sapiens) (UniProt P30519); assay: as §1, with “HMOX2” for “CRYZ”, “Cys282” for “Cys45”; type: cell-based; settings: time 6.0 hrs; outline: as §2
# T5 sequence (whole entry): T3 sequence (P30519 whole entry)
# [4] = molecular target: T6, Synaptic vesicle membrane protein VAT-1 homolog (Homo sapiens, UniProt Q99536); assay: as §3, with “VAT1” for “HMOX2”, “Cys” for “Cys282”; outline: as §4
# T6 sequence (Q99536 whole entry): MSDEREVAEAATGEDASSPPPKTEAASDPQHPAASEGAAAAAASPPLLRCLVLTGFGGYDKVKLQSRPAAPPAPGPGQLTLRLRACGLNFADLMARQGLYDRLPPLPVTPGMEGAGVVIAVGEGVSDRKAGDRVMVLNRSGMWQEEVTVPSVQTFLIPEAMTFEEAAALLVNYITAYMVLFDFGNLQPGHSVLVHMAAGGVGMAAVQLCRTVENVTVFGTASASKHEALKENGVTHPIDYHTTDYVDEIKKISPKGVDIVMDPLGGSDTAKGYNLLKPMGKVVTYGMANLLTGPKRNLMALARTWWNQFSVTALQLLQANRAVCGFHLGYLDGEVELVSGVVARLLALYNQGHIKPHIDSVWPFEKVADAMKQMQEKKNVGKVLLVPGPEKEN
# [5] = molecular target: T2, Peroxiredoxin-like 2A (Homo sapiens); assay: Covalent binding affinity to FAM213A in human NCI-H358 cells incubated for 4 hrs followed by cell lysis and subsequently labelled with light thiol probe N-((S)-18-iodo-11-isopropyl-10,13,17-trioxo-3,6-dioxa-9,12,16-triazaoctadecyl)-6-((4R,5S)-5-methyl-2-oxoimidazolidin-4-yl)hexanamide and heavy thiol probe 4 for 1 hr under dark conditions followed by tryptic digestion for overnight and measured by discovery ABPP based nano LC-MS/MS analysis
# NCI-H23 = assay: Antiproliferative activity against human NCI-H23 cells harboring KRAS G12C mutant assessed as reduction in cell viability; type: functional, cell-based
# Reticulon-4 = molecular target: T7, Reticulon-4 (Homo sapiens, UniProt Q9NQC3); assay: as §3, with “RTN4” for “HMOX2”, “Cys1101” for “Cys282”; outline: as §4
# T7 sequence (Q9NQC3 whole entry): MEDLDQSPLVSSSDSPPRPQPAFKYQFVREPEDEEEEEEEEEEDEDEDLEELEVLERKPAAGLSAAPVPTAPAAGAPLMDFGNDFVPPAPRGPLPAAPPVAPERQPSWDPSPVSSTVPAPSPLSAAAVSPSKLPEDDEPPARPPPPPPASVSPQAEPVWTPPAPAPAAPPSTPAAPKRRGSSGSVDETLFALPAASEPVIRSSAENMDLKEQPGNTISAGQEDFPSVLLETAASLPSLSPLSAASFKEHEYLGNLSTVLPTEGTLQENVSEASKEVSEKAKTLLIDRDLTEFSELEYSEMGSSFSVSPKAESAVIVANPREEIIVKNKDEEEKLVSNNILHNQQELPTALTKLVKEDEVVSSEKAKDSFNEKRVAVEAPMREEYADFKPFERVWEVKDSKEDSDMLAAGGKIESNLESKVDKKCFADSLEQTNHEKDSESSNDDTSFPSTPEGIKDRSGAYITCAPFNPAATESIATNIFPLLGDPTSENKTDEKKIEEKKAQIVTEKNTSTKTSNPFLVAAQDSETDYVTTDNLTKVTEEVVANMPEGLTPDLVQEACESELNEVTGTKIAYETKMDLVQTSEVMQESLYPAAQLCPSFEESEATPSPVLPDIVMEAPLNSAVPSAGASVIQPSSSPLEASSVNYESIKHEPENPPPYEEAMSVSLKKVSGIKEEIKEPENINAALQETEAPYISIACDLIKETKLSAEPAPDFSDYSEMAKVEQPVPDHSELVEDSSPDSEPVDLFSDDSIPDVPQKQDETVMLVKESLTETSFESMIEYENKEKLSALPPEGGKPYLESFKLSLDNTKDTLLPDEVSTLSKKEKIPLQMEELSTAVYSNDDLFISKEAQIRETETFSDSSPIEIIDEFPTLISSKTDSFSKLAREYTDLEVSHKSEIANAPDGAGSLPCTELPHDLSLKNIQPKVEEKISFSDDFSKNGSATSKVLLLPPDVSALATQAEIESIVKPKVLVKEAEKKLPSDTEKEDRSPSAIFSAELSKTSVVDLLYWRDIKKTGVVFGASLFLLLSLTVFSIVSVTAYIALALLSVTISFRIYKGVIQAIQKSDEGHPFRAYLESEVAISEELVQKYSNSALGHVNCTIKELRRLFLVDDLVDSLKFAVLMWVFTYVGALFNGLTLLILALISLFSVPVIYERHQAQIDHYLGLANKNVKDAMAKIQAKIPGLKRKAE
# [6] = molecular target: T6, Synaptic vesicle membrane protein VAT-1 homolog; assay: as §3, with “VAT1” for “HMOX2”, “Cys” for “Cys282”; outline: as §4; remark: listed apart in the source
compound,measurement,setting,value
C=CC(=O)N1CCN(c2ncnc3c(F)c(-c4c(O)cccc4F)c(Cl)cc23)CC1,IC50,NCI-H2030,0.16 µM
same,Ratio,Homo sapiens,501 M⁻¹ s⁻¹
same,Ratio,[1],0.15
same,Ratio,[2],-1.7
same,IC50,Heme oxygenase 2,7.64 µM
same,IC50,Quinone oxidoreductase,8.44 µM
same,Ratio,[3],-0.3
same,IC50,[4],4.54 µM
same,Activity,[5],inactive
same,IC50,NCI-H23,0.7 µM
same,IC50,Reticulon-4,14.6 µM
same,IC50,[6],4.48 µM

# Reference: ChEMBL document CHEMBL4715824, “Chemical Proteomic Characterization of a Covalent KRASG12C Inhibitor” (ACS Med Chem Lett, 2018)
